# Screening data as filed in PubChem.
# Most compounds without a hit are left out; they make up all but 1.8% or so of the library.
# Runt-SMMHC FRET: inhibitors of human RUNX1 Runt domain binding to CBFb-SMMHC; inhibition, % at 20 µM; Cerulean-Runt/Venus-CBFb-SMMHC FRET ratio 530/480, 1 h; Q01196+Q13951; 220,000 compounds, 0.74% hits;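 active means mean inhibition across duplicate retests at 20 µM reaching about 50%, limit read from the data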;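 further: 0% = DMSO wells and 100% = wells with excess untagged CBFb-SMMHC; inhibitors lower the FRET ratio by blocking Runt binding to CBFb-SMMHC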
# Target sequence (Q01196 whole entry, looked up, the tested form may be a part): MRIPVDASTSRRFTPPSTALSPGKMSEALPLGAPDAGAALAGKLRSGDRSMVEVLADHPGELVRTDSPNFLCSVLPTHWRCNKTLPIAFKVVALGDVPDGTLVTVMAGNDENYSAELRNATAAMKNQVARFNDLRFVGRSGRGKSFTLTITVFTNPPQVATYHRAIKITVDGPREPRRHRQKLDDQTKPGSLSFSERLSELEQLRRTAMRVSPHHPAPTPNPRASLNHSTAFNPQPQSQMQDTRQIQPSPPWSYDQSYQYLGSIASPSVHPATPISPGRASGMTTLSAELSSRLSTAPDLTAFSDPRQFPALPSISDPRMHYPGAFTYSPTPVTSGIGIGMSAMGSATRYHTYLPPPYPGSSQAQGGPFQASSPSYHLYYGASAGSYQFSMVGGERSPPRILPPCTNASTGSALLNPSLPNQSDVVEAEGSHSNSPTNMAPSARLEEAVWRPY
# Target sequence (Q13951 whole entry, looked up, the tested form may be a part): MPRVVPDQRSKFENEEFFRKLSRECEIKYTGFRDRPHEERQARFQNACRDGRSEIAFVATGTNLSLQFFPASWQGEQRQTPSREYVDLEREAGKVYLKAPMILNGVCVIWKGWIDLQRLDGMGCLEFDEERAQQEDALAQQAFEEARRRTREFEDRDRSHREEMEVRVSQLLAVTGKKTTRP
# Runt-CBFb FRET: Runt domain-CBFb interaction inhibition | AID 1496 | 220,000 compounds, 0.46% hits | inhibition, % at 20 µM | Cerulean-Runt/Venus-CBFb FRET ratio 530/480, 1 h;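 active means inhibition over about 50% at 20 µM in the single-dose screen, limit read from the data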;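 further: 0% = DMSO wells and 100% = excess unlabeled CBFb competitor control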
#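 System: Cerulean-labeled Runt domain protein | Quantity: 100 nM of each labeled protein | Schedule: 1 h compound exposure, room temperature | Detection: Fluorescence energy transfer, 422 nm excitation, 530/480 nm emission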
# RanGTP-Impb inh: disruptors of Ran-importin-beta complex formation – biochemical, FRET, CFP-Ran, YFP-importin-beta, homogeneous, primary screen | inhibition, % (no concentration beside the values) | cell-free CFP-Ran/YFP-importin-beta FRET ratio | 300,000 compounds, 1.1% hits;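 active means more than half of the replicate wells show a fall in the fluorescence ratio signal beyond about 16%, limit read from the data, passing the limit was not always enough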;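 further: 0% = DMSO wells and 100% = Ran loaded with GDP instead of GTP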
# Hck-Nef inh: human Hck-Nef kinase inhibition | inhibition, % at 20 µM | P08631 | AID 463187 | Recombinant Hck-YEEI plus Nef, Z-Lyte FRET kinase assay | 220,000 compounds, 0.68% hits;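 active means Hck-Nef kinase inhibition above about 50%, limit read from the data; inactive means inhibition below that limit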;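 further: 0% = DMSO with Hck plus Nef and 100% = Hck alone without Nef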
# Numbers without * were called inactive; ? = inconclusive; . = no result shown; + = active, no number.
SMILES,Runt-SMMHC FRET,Runt-CBFb FRET,RanGTP-Impb inh,Hck-Nef inh
O=C(CNC(=O)OCc1ccccc1)Oc1ccc2ccc(=O)oc2c1,.,.,13,.
COCCNS(=O)(=O)c1ccc2c3c(cccc13)C(=O)N2C,90,-15,23*,-46
Cc1cc(-c2nn(-c3ccccc3)cc2/C=C2\SC(N)=NC2=O)ccc1OC(C)C,-40,0,-2,0
O=C(Oc1ccc(C(=S)N2CCOCC2)cc1Br)c1cc(Cl)ccc1Cl,-4,.,1,0
Cc1c(NC(=O)CN2C(=O)NC(CCc3ccccc3)C2=O)c(=O)n(-c2ccccc2)n1C (configuration not stated),2,0,34*,-7
Cc1c(CCC(=O)O)c(=O)n2c([nH]c3ccccc32)c1C#N,3,7,?,4
N#CC1=C(N)SC(N)=C(C#N)C1c1ccnc2ccccc12,20,20,23*,1
COCCNC(=O)Cn1cc(/C=C(\C#N)C(=O)NC2CCCC2)c2ccccc21,.,.,52*,.
O=C(/C=C/c1cn(CC(O)CN2CCCCC2)c2ccccc12)c1ccccc1 (configuration not stated),-64,-18,-11,0
O=C(CN1C(=O)COc2ccc(S(=O)(=O)N3CCCCC3)cc21)NCc1ccc(F)cc1,.,.,51*,.
O=C1NN(c2ccc(Br)cc2)C(=O)/C1=C\c1ccc(O)cc1O,.,.,142*,.
Cc1ccc2nc(NCCCN3CCOCC3)c(C=NCCCN3CCOCC3)c(=O)n2c1,66*,76*,39*,3
CCOC(=O)c1c(NC(=O)CCS(=O)(=O)c2ccccc2)sc2c1CCN(C)C2,.,.,126*,.
O=Cc1cn(-c2ccccc2)nc1-c1cc2cc(O)ccc2oc1=O,57*,94*,40*,52*
CCOC(=O)Cc1csc(NS(=O)(=O)c2ccc(Br)cc2)n1,-2,0,37*,-16
Cc1cccn2c(=O)c(/C=C(\C#N)C(=O)NC3CCS(=O)(=O)C3)c(N3CCC(C(N)=O)CC3)nc12 (configuration not stated),63*,134*,?,6
COC(=O)C1=COC(C)C2CN3CCc4c([nH]c5ccccc45)C3CC12 (configuration not stated),46,11,122*,3
CC(=O)OCCN1CCN(C(=O)CN2C(=O)NC(c3ccccc3)(c3ccccc3)C2=O)CC1,.,.,-1,.
Cc1ccc(S(=O)(=O)c2cc3c(=O)n4ccccc4nc3n(Cc3ccco3)c2=N)cc1,.,19,104*,27
NS(=O)(=O)c1cccc(NC(=O)CCCNC(=O)c2ccc(Cl)cc2)c1,.,.,-2,.
CCC(=O)Nc1nc2cc(OC)ccc2s1,4,-1,-3,2
O=C(CN1C(=O)COc2ccc(Cl)cc21)NCC1CCCO1 (configuration not stated),.,.,1,.
C#CCSc1nc(N)c2c(n1)OC(N)=C(C#N)C2c1cccnc1 (configuration not stated),3,0,60*,6
Nc1cc(-c2ccccc2)nn1Cc1ccccc1,-2,-1,32*,-16
O=S(=O)(Nc1nc2ccccc2s1)c1ccc(Cl)nc1,-6,1,-2,-1
SMILES,Runt-SMMHC FRET,Runt-CBFb FRET,RanGTP-Impb inh,Hck-Nef inh
Cc1ccc(-n2c([S-])c(C(=O)Nc3ccc(OC(F)F)cc3)[n+]3ccc(C(=O)NCCO)cc23)cc1C,15,13,8,3
COc1ccc2nc(N3CCCCC3)c(C#N)cc2c1,41,74*,31*,1
Cc1ccc(CNC(=O)C2CCN(S(=O)(=O)c3ccc(Br)s3)CC2)cc1,.,.,8,.
COc1ccc(Nc2c3ccccc3nc3ccccc23)cc1,.,.,67*,.
CCc1ccc(OC(=O)c2cncc(Br)c2)cc1,.,.,1,.
CCC(=O)Nc1sc2c(c1C(N)=O)CCN(Cc1ccccc1)C2,.,.,134*,.
COc1ccc(N2CCN(c3ccc(NC(=O)NN)cc3)CC2)cc1,.,.,-3,.
CC(=O)Nc1ccc(C2=NN(c3ccccc3)C(c3cccs3)C2)cc1 (configuration not stated),55*,23,1,24
N#C/C(=C\c1c[nH]c2ccccc12)C(N)=O,-1,3,7,44
N/C(Cc1nc2ccccc2s1)=N\O,5,4,85*,-13
CCCN1CCc2c(sc(NC(=O)CCS(=O)(=O)c3ccccc3)c2C(=O)OC)C1,.,.,155*,.
CC1=NN2C(=N)/C(=C\c3cc(C)n(-c4ccccc4)c3C)C(=O)N=C2S1,4,-7,39*,25
Cc1ccc(C)c(-n2c(=O)c(C#N)cc3c(=O)n4ccccc4nc32)c1,90*,3,108*,+
